ChEMBL document CHEMBL1765047, “Synthesis and in vivo evaluation of (S)-6-(4-fluorophenoxy)-3-((1-[11C]methylpiperidin-3-yl)methyl)-2-o-tolylquinazolin-4(3H)-one, a potential PET tracer for growth hormone secretagogue receptor (GHSR)” (Bioorg Med Chem, 2011)
pKi: −log10 of the molar value. Calls of active or inactive are those of the source. The calls are words filed in the database; no cut-off is given here.

What was measured:
[1] = target: Growth hormone secretagogue receptor type 1 (Homo sapiens, UniProt Q92847); assay: Inhibition of [125I]Ghrelin binding to human Ghrelin receptor expressed in CHO-K1 cells after 60 mins by liquid scintillation spectrometry; assay type: cell-based
Growth hormone secretagogue receptor type 1, sequence (Q92847 whole entry): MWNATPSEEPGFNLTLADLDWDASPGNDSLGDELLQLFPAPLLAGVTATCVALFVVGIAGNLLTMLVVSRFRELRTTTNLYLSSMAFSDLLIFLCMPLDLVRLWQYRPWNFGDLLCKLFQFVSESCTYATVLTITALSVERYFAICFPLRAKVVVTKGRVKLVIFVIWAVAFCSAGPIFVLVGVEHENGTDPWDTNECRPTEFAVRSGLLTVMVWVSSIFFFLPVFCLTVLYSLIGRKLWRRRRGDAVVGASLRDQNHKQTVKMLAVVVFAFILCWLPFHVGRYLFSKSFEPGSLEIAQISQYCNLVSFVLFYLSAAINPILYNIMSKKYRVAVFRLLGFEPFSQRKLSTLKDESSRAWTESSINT
In short: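 Membranes from CHO-K1 cells stably expressing human GHSR, prepared in modified HEPES pH 7.4. 0.25 mg membrane incubated with 0.03 nM [125I]human ghrelin for 60 min at 25°C; nonspecific binding with […]. Filter-bound radioactivity counted by liquid scintillation. Duplicates at multiple concentrations; one-site competition fit for IC50, Ki by Cheng-Prusoff.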

[2] = target: Growth hormone secretagogue receptor type 1 (Mus musculus) (UniProt Q99P50); assay: Binding affinity to mouse Ghrelin receptor in mouse hypothalamus after 90 mins in presence of receptor antagonist (S)-6-(4-Fluorophenoxy)-3-(piperidin-3-ylmethyl)-2-o-tolylquinazolin-4(3H)-one; conditions: tested as the 11C-labelled form
Growth hormone secretagogue receptor type 1 (Mus musculus), sequence (Q99P50 whole entry, looked up): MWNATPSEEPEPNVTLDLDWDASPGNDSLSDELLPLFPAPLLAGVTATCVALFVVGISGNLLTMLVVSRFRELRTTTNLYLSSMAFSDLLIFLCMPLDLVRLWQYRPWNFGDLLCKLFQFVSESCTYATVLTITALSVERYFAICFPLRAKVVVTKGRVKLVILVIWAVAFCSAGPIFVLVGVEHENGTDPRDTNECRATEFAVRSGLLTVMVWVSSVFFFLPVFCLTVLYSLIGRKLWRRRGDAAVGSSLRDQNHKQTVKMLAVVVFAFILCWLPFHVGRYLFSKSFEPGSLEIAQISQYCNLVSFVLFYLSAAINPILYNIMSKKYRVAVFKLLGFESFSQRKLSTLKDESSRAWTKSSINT

- pKi [1]: 7.66
- Activity [2]: Active
Structure (SMILES): Cc1ccccc1-c1nc2ccc(Oc3ccc(F)cc3)cc2c(=O)n1C[C@H]1CCCN(C)C1
